In the library only some 0.99% were active in any assay of this set; here they are far more common.
LYPLA1 inh = blocks human lysophospholipase 1, a PME1 counter-screen; O75608; recombinant LYPLA1, FP-Rh probe fluorescence polarization; inhibition, % at 5.9 µM; 0.16% of 320,000 active;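 active means inhibition above the mean of all tested compounds plus 3 SD, set per campaign, cut at about 14% in these data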;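 further: inhibitors block serine hydrolase probe labeling of LYPLA1 so polarization falls; 0% = enzyme with DMSO and 100% = wells lacking LYPLA1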
Target sequence (O75608 whole entry, looked up): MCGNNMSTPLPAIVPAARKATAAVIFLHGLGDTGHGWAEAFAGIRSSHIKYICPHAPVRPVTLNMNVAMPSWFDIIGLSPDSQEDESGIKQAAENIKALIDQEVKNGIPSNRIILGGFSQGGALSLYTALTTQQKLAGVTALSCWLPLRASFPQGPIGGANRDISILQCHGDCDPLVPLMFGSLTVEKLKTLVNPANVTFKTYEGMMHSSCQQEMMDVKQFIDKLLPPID
Fam108B counter = Fam108B inhibition, counter-screen for RBBP9 inhibitors | recombinant Fam108B, FP-Rh probe fluorescence polarization | inhibition, % at 9.51 µM | 0.33% of 300,000 active | AID 1947;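 active means inhibition above the screen mean inhibition plus 3 SD, computed separately per campaign, cut at about 18% in these data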;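 further: inhibitors lower polarization as less probe binds the enzyme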
PME-1 primary = PME-1 (human) inhibition; AID 2130; 0.53% of 320,000 active; Q9Y570; recombinant PME-1, FP-Rh probe fluorescence polarization; inhibition, % at 5.9 µM;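 active means inhibition above the campaign mean of all compounds plus 3 SD, cut at about 26% in these data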;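 further: competitive labeling of PME-1 active site by serine hydrolase directed probe; 0% = PME-1 with DMSO and 100% = wells lacking PME-1 enzyme; inhibitors block probe labeling so polarization falls and inhibition rises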
LYPLA2 counter = LYPLA2 (human) inhibition in PME1 counter-screen. O95372. recombinant LYPLA2, FP-Rh probe fluorescence polarization. inhibition, % at 5.9 µM. 0.38% of 320,000 active. AID 2177;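 active means inhibition above the screen-wide mean plus 3 SD, limit set per campaign, cut at about 26% in these data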;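 further: 0% = LYPLA2 with DMSO and 100% = wells lacking LYPLA2 enzyme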
Target sequence (O95372 whole entry, looked up): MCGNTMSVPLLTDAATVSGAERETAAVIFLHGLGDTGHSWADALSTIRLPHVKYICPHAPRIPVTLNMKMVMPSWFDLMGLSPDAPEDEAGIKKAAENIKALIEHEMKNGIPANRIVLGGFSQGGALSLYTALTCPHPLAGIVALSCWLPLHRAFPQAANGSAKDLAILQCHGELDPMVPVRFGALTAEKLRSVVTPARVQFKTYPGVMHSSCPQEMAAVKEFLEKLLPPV
RBBP9 inhibitor = human RBBP9 hydrolase inhibition; AID 1515; 0.2% of 220,000 active; O75884; recombinant RBBP9, FP-Rh probe fluorescence polarization; inhibition, % at 7.94 µM;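 active means inhibition above the campaign mean of all tested compounds plus 3 SD, cut at about 14% in these data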;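 further: plate controls were DMSO wells with RBBP9 for no effect and wells lacking RBBP9 protein for full effect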
Target sequence (O75884 whole entry, looked up): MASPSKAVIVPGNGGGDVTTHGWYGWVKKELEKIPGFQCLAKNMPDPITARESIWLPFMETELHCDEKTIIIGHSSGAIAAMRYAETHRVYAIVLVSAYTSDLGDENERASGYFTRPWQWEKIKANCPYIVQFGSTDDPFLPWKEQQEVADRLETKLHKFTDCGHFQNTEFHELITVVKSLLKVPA
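Assay system: recombinant human RBBP9; Reagent: Serine-hydrolase probe FP-Rh, 375 nM pre-mixing; Doses: 7.94 µM single dose, 0.794% DMSO; Incubation: 30 min then 45 min, 25 °C; Detection: fluorescence polarization (mP), excitation 525 nm, emission 598 nm; Evaluation: percent inhibition from mP, scaled between DMSO and no-protein wells.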
Numbers without * were called inactive; . = no result given.

SMILES	LYPLA1 inh	Fam108B counter	PME-1 primary	LYPLA2 counter	RBBP9 inhibitor
Cc1noc(C)c1COc1ccc(C(=O)N2CCN(c3ccccc3F)CC2)cc1	0.1	-3.3	-2.0	17.5	.
Nc1ccc2nc3c(=O)n(CCc4ccccc4)c(=O)[nH]c3nc2c1	5.8	5.6	39.5*	6.8	3.6
Cc1cccc(C)c1NS(=O)(=O)c1ccc(NC(=O)c2ccc(Cl)c([N+](=O)[O-])c2)cc1	-1.4	-9.8	33.3*	-39.4	-16.7
Cc1ccc(/C=N/Nc2ccnc3cc(Cl)ccc23)c(C)c1	0.8	15.9	35.0*	3.6	3.5
CCc1ccc(NC(=O)CCC(=O)Nc2nnc(C(F)(F)F)s2)cc1	-2.8	3.9	-4.8	2.0	.
COC(=O)/C(=N/Nc1ccccc1C)Sc1nnc(C(O)c2ccccc2)n1-c1ccccc1 (stereo not drawn)	-12.0	-0.7	-0.3	-2.8	-6.4
Cc1cccc2cc(C#N)c(SCC#N)nc12	-1.3	4.1	30.9*	-7.7	-4.8
COc1ccc(N2CCN(c3ncnc4c3[nH]c3ccccc34)CC2)cc1	5.0	13.2	32.4*	9.6	2.1
O=C(Nc1ccc(C(=O)N2CCN(c3ccc(F)cc3)CC2)cc1)C1=CSCCO1	1.4	0.6	3.1	20.2	.
CCn1c2ccccc2c2cc(NC(=O)c3ccccc3[N+](=O)[O-])ccc21	-0.6	12.9	30.4*	-4.4	-5.6
CCCCCC(=O)Nc1nc(C)c(-c2csc(Nc3cc(OC)ccc3OC)n2)s1	-12.3	12.6	26.1	-8.6	-3.5
CCn1c(C)c(/C=N/Nc2nc3ccccc3s2)c2ccccc21	-16.4	5.5	35.3*	-12.7	-5.6
Oc1oc(-c2ccccc2Br)nc1C=Nc1ccc(Br)cn1	-1.6	4.1	1.2	0.1	-4.3
CCOC(=O)c1c(S(=O)(=O)NCC2CCN(CCc3cccs3)CC2)c(C)n(C)c1C	2.1	-3.8	-0.6	1.6	.
CCS(=O)(=O)N1CCN(c2cc3c(cc2[N+](=O)[O-])n(C)c(=O)n3C)CC1	-2.0	2.1	-3.9	-1.3	3.0
CC1CCN(C(=O)c2ccc(SCc3ccccc3F)c([N+](=O)[O-])c2)CC1	9.6	3.7	3.5	34.3*	-3.5
Nc1c(N=Nc2ccccc2F)c(=O)[nH]n1-c1ccccc1	-0.5	10.0	35.7*	0.7	-4.3
S=C(NC1CCCCC1)N1CCN(Cc2ccccc2Cl)CC1	2.4	-6.5	1.3	3.3	7.3
O=C(Nc1cccc([N+](=O)[O-])c1)c1ccccc1	-1.2	-2.5	-6.3	-4.6	-3.8
COc1ccc(Br)cc1CNc1ccc(O)cc1	14.0	4.3	29.4*	8.8	-1.8
CCc1ccc(S(=O)(=O)Nc2ccc(-c3ccc4nncn4n3)cc2)s1	-1.6	-0.1	5.5	-0.6	.
CCc1ccc(NC(=O)Nc2cccs2)cc1	-4.0	3.2	34.4*	9.5	-17.7
Cc1ccccc1NC(=O)C1CCCN1S(=O)(=O)c1ccccc1C(F)(F)F (stereo not drawn)	0.2	.	2.6	1.1	.
COc1ccccc1NC(=O)Nc1c(C)nn(C)c1C	1.7	-4.6	3.4	2.2	-7.7
COc1ccc(/C=N/Nc2cc(C)nc(-n3nc(C)cc3C)n2)cc1	-2.6	-1.5	32.8*	-1.3	-9.4
SMILES	LYPLA1 inh	Fam108B counter	PME-1 primary	LYPLA2 counter	RBBP9 inhibitor
Cc1cccc2sc(NNC(=O)c3cc(=O)c4ccccc4o3)nc12	-2.2	3.6	47.3*	-0.2	11.3
COc1cccc(Oc2ccc(S(=O)(=O)N3CCCC3)cc2[N+](=O)[O-])c1	0.2	2.4	26.1*	-1.5	.
COC(=O)N1C(=O)[C@](c2ccccc2)(C2CCCC2)N1C(=O)OC	3.4	-2.7	69.6*	-6.0	.
COc1cc2c(C#N)c(N3CCN(c4ccccc4OC)CC3)nc(N)c2c(N)n1	3.0	11.8	72.5*	8.6	-9.1
CN(C)C=Nc1ccccc1C1C=NNC1=O (stereo not drawn)	-2.8	1.0	28.2*	-2.0	2.4
Cc1nc(C/C(=N\N)c2ccc(O)cc2O)cs1	-2.5	-1.3	5.8	2.4	0.2
Nc1c(C(=O)c2ccccc2)sc2snc(SCC(=O)c3ccccc3)c12	-4.2	11.9	12.6	8.9	5.8
CCCCSc1nc(C)cc(C)c1S(=O)(=O)c1ccccc1C	-5.8	-2.6	2.4	-12.2	-7.1
CC(C)CC(=O)NC(c1ccccc1Cl)c1c(O)ccc2ccccc12 (stereo not drawn)	-10.5	9.1	46.9*	-5.6	3.2
CCOC(=O)c1c(OCC)[nH]c2c1cc(O)c1ccccc12	-6.0	8.9	39.4*	-3.7	-7.7
Fc1ccc2[nH]c3c(N4CCN(c5ccccc5)CC4)ncnc3c2c1	0.3	16.3	45.5*	1.2	7.0
O=C1CCCCN1CCC(=O)N1CCCC(N2CCN(c3cccc(Cl)c3)CC2)C1 (stereo not drawn)	0.2	-1.6	-0.6	-0.4	.
CC(C)c1ccc2[nH]c(O)c(N=NC(=O)c3cccc(S(=O)(=O)N4CCCCC4)c3)c2c1	-2.3	7.6	53.1*	1.0	5.0
COc1ccc(Nc2ccc(S(=O)(=O)N3CCCCCC3)cc2[N+](=O)[O-])cc1	-0.1	8.7	7.5	5.9	-6.2
CCCCN(C)CCCNC(=O)c1cn(CC)c2ccc(S(=O)(=O)N3CCc4ccccc4C3)cc2c1=O	-3.0	1.8	40.5*	1.8	-7.3
O=c1[nH]cc(NCCNc2ncc(C(F)(F)F)cc2Cl)c(=O)[nH]1	-0.3	-2.0	2.4	-1.6	-11.4
O=C1c2cccc3cccc(c23)C(=O)N1CCN1CCN(CC(O)COc2ccccc2)CC1 (stereo not drawn)	3.0	-3.0	2.2	30.8*	-6.7
CCCCN(C(=O)CCC(=O)Nc1cc(C)on1)C(C(=O)NC1CCCC1)c1ccc(OCC)cc1 (stereo not drawn)	-2.0	3.5	3.8	-4.7	.
Cc1cccc(NC(=O)CN2C(=O)COc3ccc(Cl)cc32)c1	-1.9	0.0	-1.6	40.0*	.
CC1=NN(c2ccc(C)c(C)c2)C(=O)C1C(c1cccc(O)c1)C1C(=O)N(c2ccc(C)c(C)c2)N=C1C (stereo not drawn)	-2.2	9.8	33.6*	9.8	-4.3
CCCCn1c(/C=N/Nc2nc3ccccc3[nH]2)nc2ccccc21	-7.1	4.3	52.2*	3.0	-5.1
COCCNC(=S)N1CCN(C(=O)C(=O)Nc2ccc(C(=O)OC)cc2)CC1	-2.9	1.9	-4.4	-3.5	-3.3
C/C(=N\Nc1nc2ccccc2s1)c1cccs1	0.5	-1.3	31.7*	7.8	-4.3
CCOC(=O)c1c(NC(=O)/C=C/c2ccc3c(c2)OCO3)sc(C)c1C	.	.	.	.	-1.1
Nc1c(C(=O)Nc2ccc(F)cc2)sc2nc(-c3ccco3)ccc12	-14.2	9.9	57.8*	-12.5	-4.3
O=C(N/C(=C/c1ccc(F)cc1)C(=O)N1CCCCC1)c1ccco1	1.2	2.2	-2.9	-1.1	.
CC(C)=NNc1nc2sc3c(c2c(=O)[nH]1)CC(C)(C)OC3	-0.2	-3.8	36.3*	6.0	-1.6
